APJ antagonist: antagonists of human apelin receptor APJ, primary screen, CHO-K1 cells, beta-arrestin complementation, luminescence. P35414. inhibition, % at 20 µM. hit rate 0.32% among 330,000. AID 2521, 2010;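 active = inhibition above about 40% at 20 µM, limit read from the data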;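 note: cells challenged with 10 nM apelin-13 agonist together with compound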
CCR6 antagonist: CCR6 receptor antagonists, primary screen, cell-based, CHO-K1, luminescence, beta-arrestin, uHTS | C-C chemokine receptor type 6 (Homo sapiens), P51684 | CHO-K1 CCR6 PathHunter beta-arrestin, CCL20-stimulated | inhibition, % at 20 µM | hit rate 0.49% among 340,000 | AID 493098, 2011;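 active = compounds whose inhibition of the agonist-driven luminescence signal at 20 µM reaches about 50%, limit read from the data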;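 note: cells stimulated with CCL20 at 14 nM final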
APJ ag: agonists of human apelin receptor APJ, primary screen, CHO-K1 cells, PathHunter beta-arrestin, luminescence. P35414. 0% DMSO wells, 100% apelin. activation, % at 20 µM. hit rate 0.11% among 330,000;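 active = activation more than six SD over the plate average, tested at 20 µM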
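assay system = CHO-K1 APJ beta-arrestin complementation cell line | input = cell density 1000 per well | dosing = compound 20 µM once, DMSO 1% | timing = compound 90 min 25 °C, reagent 1 h | measured by = luminescence from split beta-galactosidase complementation, Galacton Star/Emerald II substrate | read-out basis = APJ agonist activity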
hiPSC survival: enhancers of single-cell hiPSC survival, primary screen, ATPlite luminescence. 100% = ROCK inhibitor wells, 0% = DMSO. survival enhancement, % at 20 µM. hit rate 0.044% among 360,000; in the data active = survival enhancement above about 18%;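 note: cells exposed to compounds for 16 hours before the ATP read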
DAGLB inhibitor: DAGLB lipase inhibitors, primary screen, biochemical, fluorescence, HTS; Diacylglycerol lipase-beta (Homo sapiens), Q8NCG7; HEK293T DAGLB membrane lysate, EnzChek fluorogenic substrate; inhibition, % at 5.17 µM; hit rate 0.059% among 340,000; AID 504411, 2011; in the data active = inhibition above about 34%
CXCR6 inh: CXCR6 receptor inhibitors, primary screen, cell-based, beta-arrestin, luminescence, CHO-K1 PathHunter, 1536-well; inhibition, % at 20 µM; hit rate 0.36% among 360,000; AID 602244, 2012; in the data active = inhibition above about 34%, passing the limit was not always enough;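 note: antagonist mode with CXCL16 agonist at 10 nM final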
Target sequence (O00574 whole entry, looked up): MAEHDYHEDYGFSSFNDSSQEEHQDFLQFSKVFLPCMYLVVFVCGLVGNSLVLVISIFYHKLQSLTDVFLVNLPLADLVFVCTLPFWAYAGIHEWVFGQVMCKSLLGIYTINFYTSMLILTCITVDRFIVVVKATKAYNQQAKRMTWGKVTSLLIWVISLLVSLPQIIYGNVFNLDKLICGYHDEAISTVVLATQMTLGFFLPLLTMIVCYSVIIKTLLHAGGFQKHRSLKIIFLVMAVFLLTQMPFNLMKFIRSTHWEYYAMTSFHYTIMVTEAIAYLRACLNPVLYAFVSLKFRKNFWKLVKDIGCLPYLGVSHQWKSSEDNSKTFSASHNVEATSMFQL
APJ antag conf: APJ antagonists blocking beta-arrestin recruitment, confirmation, cell-based, luminescence, single concentration, uHTS hits | shares compounds with APJ antagonist | antagonist mode | inhibition, % at 20 µM | hit rate 66% among 950; in the data active = inhibition above about 50%
DAGLB inh conf: DAGLB lipase inhibitors, retest, confirmation, biochemical, fluorescence, HEK293T membranes; shares compounds with DAGLB inhibitor; HEK293T DAGLB membrane lysate, EnzChek fluorogenic substrate; inhibition, % at 5.17 µM; hit rate 73% among 190; AID 504445, 2011;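 active = mean inhibition over triplicate wells above a set limit taken from the primary lipase screen, cut at about 34% in these data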
CXCR6 antag conf: CXCR6 receptor antagonists, confirmation, cell-based, single concentration, beta-arrestin, luminescence. shares compounds with CXCR6 inh. hit rate 65% among 700. inhibition, % at 20 µM. CHO-K1 CXCR6 PathHunter beta-arrestin;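 active = mean inhibition over four retests above 40%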;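 note: receptor stimulated with 10 nM CXCL16 agonist; beta-galactosidase fragment complementation upon beta-arrestin recruitment to receptor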
Of the large screens only hits and unclear results are named; the others gave an inactive call (follow-up assays come after a bar, where shown). Sampled rows, rich in hits. Any-hit rate of the full collection: about 0.86%.

NC(=S)N=Nc1c(O)n(CCCl)c2ccc(Br)cc12	none
CC(=O)N1N=C(c2cccs2)CC1c1cccc([N+](=O)[O-])c1 (stereo not drawn)	APJ antagonist 53.2, CCR6 antagonist 61.6, CXCR6 inh 50.0 | APJ antag conf 52.1 | CXCR6 antag conf 54.2
COc1cc(/C=C/c2ccc3cccc(OC)c3n2)c(OC(C)=O)c([N+](=O)[O-])c1	APJ antagonist 44.6, CCR6 antagonist 52.9, CXCR6 inh 41.0 | APJ antag conf 74.7 | CXCR6 antag conf 43.7
CC1CCN(c2nc3nonc3nc2N2CCC(C)CC2)CC1	none
CC(=O)c1cccc([N+](=O)[O-])c1	none
CCC(C)c1ccc(O)c(NC(=S)NC(=O)c2cccnc2)c1 (stereo not drawn)	APJ antagonist 67.3, CCR6 antagonist 86.8, CXCR6 inh 74.1 | APJ antag conf 130.7 | CXCR6 antag conf 69.5
CC1(C)CC(=O)C2=C(C1)OC1=C(C(=O)CC(C)(C)C1)C2c1ccc(O)cc1O	APJ antagonist 51.9, CCR6 antagonist 92.6, CXCR6 inh 65.5 | APJ antag conf 104.9 | CXCR6 antag conf 87.7
COc1ccc(C2=C(c3ccccc3)OC(OC)c3cc(F)ccc32)cn1 (stereo not drawn)	none (no result: APJ antagonist, CCR6 antagonist, APJ ag, DAGLB inhibitor)
COc1ccccc1NS(=O)(=O)c1cccc(C(=O)NCC2(N3CCCCC3)CCCCC2)c1	none (no result: APJ antagonist, APJ ag)
Cc1coc2c1C(=O)C(=O)c1c-2ccc2c1CCCC2(C)C	DAGLB inhibitor 52.6 | DAGLB inh conf 57.5
Cc1ccc(NS(=O)(=O)c2c(C)[nH]c(C)c2C(=O)N2CCCCC2)cc1F	none
COc1cc(/C=C/[N+](=O)[O-])ccc1OC(=O)c1cc2ccccc2oc1=O	APJ antagonist 45.9, CXCR6 inh 76.0 | APJ antag conf 91.4 | CXCR6 antag conf 68.8
COC1=C(N)C(=O)c2nc(C)ccc2C1=O	none (no result: APJ antagonist, APJ ag)
CCC(=O)OCCNc1cc(Sc2nc3ccccc3s2)c2nonc2c1[N+](=O)[O-]	APJ antagonist 68.1, CCR6 antagonist 109.0, CXCR6 inh 89.3 | APJ antag conf 85.8 | CXCR6 antag conf 100.9
O=C(NNC(=S)Nc1ccccc1)Nc1ccccc1	APJ antagonist 43.0, CCR6 antagonist 53.6, CXCR6 inh 71.2 | APJ antag conf inactive | CXCR6 antag conf inactive
N#Cc1c([N+](=O)[O-])cc([N+](=O)[O-])cc1S(=O)(=O)Cc1ccccc1	APJ antagonist 63.8, CCR6 antagonist 105.9, CXCR6 inh 94.6 | APJ antag conf 60.9 | CXCR6 antag conf 86.9
O=C(NC(=S)Nc1ccccc1O)c1cccnc1	APJ antagonist 46.8, CCR6 antagonist 59.5, CXCR6 inh 41.8 | APJ antag conf inactive | CXCR6 antag conf 43.1
CCCSc1cc(NCCOC(=O)CCC)c([N+](=O)[O-])c2nonc12	APJ antagonist 41.6, CCR6 antagonist 83.6, CXCR6 inh 62.0 | APJ antag conf 74.6 | CXCR6 antag conf 71.9
CCOc1ccc(Nc2nnc(SCc3nc4ccccc4c(=O)[nH]3)s2)cc1	DAGLB inhibitor 60.4 | DAGLB inh conf 74.0

Assay outcomes: PubChem BioAssay, several laboratories
